Data from ChEMBL document CHEMBL4359877, “Identification of benzothiazinones containing an oxime functional moiety as new anti-tuberculosis agents” (Eur J Med Chem, 2019).
Converted amounts (≈) assume the structure as drawn.

Legend:
[1] = Cytotoxicity against African green monkey Vero cells assessed as reduction in cell viability; format: cell-based; conditions: chlorocebus sabaeus
[2] = tested on: Mycobacterium tuberculosis; assay: Antimycobacterial activity against Mycobacterium tuberculosis H37Rv ATCC 27294 assessed as reduction in bacterial cell growth incubated for 7 days by microplate alamar blue assay; format: functional; conditions: H37Rv ATCC 27294, 168 h
How it was run: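 MABA: H37Rv or clinical MDR isolates (resistant to INH and RFP, Beijing Chest Hospital patients) grown to late log phase in 7H9 with glycerol, Tween 80 and ADC, washed, filtered and frozen. Two-fold compound dilutions with 2 × 10⁵ CFU per well, 37 °C; Alamar blue plus Tween 80 added on day 7, fluorescence (ex 530/em 590) read after 16–24 h. MIC = lowest concentration giving ≥90% fluorescence reduction versus mean of bacterium-only controls; RIF and INH as positive controls.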

Structure (SMILES) | CC50 [1] | MIC90 [2]
CCO/N=C(\C)CN1CCN(c2nc(=O)c3cc(C(F)(F)F)cc([N+](=O)[O-])c3s2)CC1 | > 64 µg/mL | < 0.016 µg/mL
C/C(CN1CCN(c2nc(=O)c3cc(C(F)(F)F)cc([N+](=O)[O-])c3s2)CC1)=N\OCc1ccccc1 | > 64 µg/mL | < 0.016 µg/mL
CCON=C1CCC(CN2CCN(c3nc(=O)c4cc(C(F)(F)F)cc([N+](=O)[O-])c4s3)[C@@H](C)C2)CC1 (stereo not given in full) | > 64 µg/mL | < 0.016 µg/mL
CON=C1CCC(CN2CCN(c3nc(=O)c4cc(C(F)(F)F)cc([N+](=O)[O-])c4s3)C[C@@H]2C)CC1 (stereo not given in full) | > 64 µg/mL | < 0.016 µg/mL
CO/N=C(\C)CCN1CCN(c2nc(=O)c3cc(C(F)(F)F)cc([N+](=O)[O-])c3s2)CC1 | > 64 µg/mL | < 0.016 µg/mL
CON=C1CCC(CN2CCN(c3nc(=O)c4cc(C(F)(F)F)cc([N+](=O)[O-])c4s3)C[C@H]2C)CC1 (stereo not given in full) | > 64 µg/mL | < 0.016 µg/mL
CON=C1CCC(CN2CCN(c3nc(=O)c4cc(C(F)(F)F)cc([N+](=O)[O-])c4s3)[C@@H](C)C2)CC1 (stereo not given in full) | > 64 µg/mL | < 0.016 µg/mL
CCO/N=C(\C)CN1CCC2(CCN(c3nc(=O)c4cc(C(F)(F)F)cc([N+](=O)[O-])c4s3)CC2)C1 | – | 0.029 µg/mL (≈ 0.0565 µM)
CCON=C1CCC(CN2CCN(c3nc(=O)c4cc(C(F)(F)F)cc([N+](=O)[O-])c4s3)C[C@H]2C)CC1 (stereo not given in full) | > 64 µg/mL | < 0.016 µg/mL
CON=C1CC(CN2CCN(c3nc(=O)c4cc(C(F)(F)F)cc([N+](=O)[O-])c4s3)CC2C)C1 (stereo not given) | – | 0.056 µg/mL (≈ 0.115 µM)
C/C(CCN1CCC2(CCN(c3nc(=O)c4cc(C(F)(F)F)cc([N+](=O)[O-])c4s3)CC2)C1)=N/OCc1ccccc1 | – | 0.119 µg/mL (≈ 0.202 µM)
CO/N=C(\C)CN1CCC2(CCN(c3nc(=O)c4cc(C(F)(F)F)cc([N+](=O)[O-])c4s3)CC2)C1 | – | 0.085 µg/mL (≈ 0.17 µM)
CO/N=C(\C)CN1CCN(c2nc(=O)c3cc(C(F)(F)F)cc([N+](=O)[O-])c3s2)CC1 | – | 0.037 µg/mL (≈ 0.0831 µM)
CON=C1CCC(CN2CCN(c3nc(=O)c4cc(C(F)(F)F)cc([N+](=O)[O-])c4s3)[C@H](C)C2)CC1 (stereo not given in full) | – | 0.023 µg/mL (≈ 0.0448 µM)
CCON=C1CC(CN2C(C)CN(c3nc(=O)c4cc(C(F)(F)F)cc([N+](=O)[O-])c4s3)CC2C)C1 (stereo not given) | – | 0.056 µg/mL (≈ 0.109 µM)
CCON=C1CCC(CN2CCN(c3nc(=O)c4cc(C(F)(F)F)cc([N+](=O)[O-])c4s3)C[C@@H]2C)CC1 (stereo not given in full) | > 64 µg/mL | < 0.016 µg/mL
CON=C1CC(CN2CCN(c3nc(=O)c4cc(C(F)(F)F)cc([N+](=O)[O-])c4s3)CC2)C1 (stereo not given) | – | 0.023 µg/mL (≈ 0.0488 µM)
CON=C1CCC(CN2CC(C)N(c3nc(=O)c4cc(C(F)(F)F)cc([N+](=O)[O-])c4s3)CC2C)CC1 (stereo not given) | – | 0.031 µg/mL (≈ 0.0588 µM)
CCO/N=C(\C)CCN1CCN(c2nc(=O)c3cc(C(F)(F)F)cc([N+](=O)[O-])c3s2)CC1 | > 64 µg/mL | < 0.016 µg/mL
CCON=C1CCC(CN2CCN(c3nc(=O)c4cc(C(F)(F)F)cc([N+](=O)[O-])c4s3)[C@H](C)C2)CC1 (stereo not given in full) | > 64 µg/mL | < 0.016 µg/mL
CCON=C1CC(CN2CCN(c3nc(=O)c4cc(C(F)(F)F)cc([N+](=O)[O-])c4s3)CC2C)C1 (stereo not given) | – | 0.052 µg/mL (≈ 0.104 µM)
CON=C1CC(CN2C(C)CN(c3nc(=O)c4cc(C(F)(F)F)cc([N+](=O)[O-])c4s3)CC2C)C1 (stereo not given) | – | 0.066 µg/mL (≈ 0.132 µM)
CCO/N=C(/C)CCN1CCC2(CCN(c3nc(=O)c4cc(C(F)(F)F)cc([N+](=O)[O-])c4s3)CC2)C1 | – | 0.241 µg/mL (≈ 0.457 µM)
C/C(CCN1CCN(c2nc(=O)c3cc(C(F)(F)F)cc([N+](=O)[O-])c3s2)CC1)=N\OCc1ccccc1 | > 64 µg/mL | < 0.016 µg/mL
CO/N=C(/C)CCN1CCC2(CCN(c3nc(=O)c4cc(C(F)(F)F)cc([N+](=O)[O-])c4s3)CC2)C1 | – | 0.469 µg/mL (≈ 0.913 µM)
CON=C1CCC(CN2C(C)CN(c3nc(=O)c4cc(C(F)(F)F)cc([N+](=O)[O-])c4s3)CC2C)CC1 (stereo not given) | > 64 µg/mL | < 0.016 µg/mL
CO[C@H]1/C=C/O[C@@]2(C)Oc3c(C)c(O)c4c(O)c(c(/C=N/N5CCN(C)CC5)c(O)c4c3C2=O)NC(=O)/C(C)=C\C=C\[C@H](C)[C@H](O)[C@@H](C)[C@@H](O)[C@@H](C)[C@H](OC(C)=O)[C@@H]1C [RIFAMPIN] | – | 0.078 µg/mL (≈ 0.0948 µM)
